According to ChEMBL document CHEMBL1124233, “Clofazimine analogues active against a clofazimine-resistant organism” (J Med Chem, 1988):

Assays:
Type in all cases: functional, organism-based
[1] = tested on: Mycolicibacterium smegmatis; assay: Concentration for 100% inhibition of growth of dapsone sensitive Mycobacterium smegmatis 607 strain in vitro
Outline: (§1)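 M. smegmatis ATCC607-derived strains (one of three used, including a dapsone-sensitive one) were grown in modified Kirchner's medium with 0.5% Tween 80, inoculated with 10^5 viable cells. Drugs were added in DMSO (2% final). Roller tubes were incubated at 37 °C for 72 h. Growth was read as spectrophotometric transmission.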

[2] = tested on: Mycolicibacterium smegmatis; assay: 100% inhibition of growth of clofazimine resistant Mycobacterium smegmatis 607 strain in vitro
Outline: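 Strain: 20× step-up clofazimine-resistant mutant of M. smegmatis ATCC607. 10^5 viable cells inoculated into modified Kirchner's medium with 0.5% Tween 80. Drugs were added in DMSO (2% final in all tubes). Roller tubes were incubated at 37 °C for 72 h. Growth was read as optical transmission in a spectrophotometer.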

[3] = tested on: Mycolicibacterium smegmatis; assay: 100% inhibition of growth of rifampicin resistant Mycobacterium smegmatis 607 strain in vitro; outline: as §1

| SMILES | Concentration [1] [µg/mL] | Concentration [2] [µg/mL] | Concentration [3] [µg/mL] |
| --- | --- | --- | --- |
| N=c1cc2n(-c3ccc(Cl)cc3)c3ccccc3nc-2cc1Nc1ccc(Cl)cc1 | 3 | 40 | 3 |
| CC(C)C(C)/N=c1\cc2n(-c3ccc(Cl)cc3)c3ccccc3nc-2cc1Nc1ccc(Cl)cc1 (stereo not drawn) | 3 | 30 | 4 |
| CCOc1ccc(Nc2cc3nc4ccccc4n(-c4ccc(OCC)cc4)c-3c/c2=N\CCN(CC)CC)cc1 | 1 | 5 | 1 |
| Clc1ccc2c(c1)nc1cc(Nc3ccccc3)/c(=N/CC3CCNCC3)cc-1n2-c1ccccc1 | 0.2 | 1 | 0.4 |
| CC(C)CC/N=c1\cc2n(-c3ccccc3)c3ccccc3nc-2cc1Nc1ccccc1 | 2 | 20 | 2 |
| CC(C/N=c1\cc2n(-c3ccccc3)c3ccccc3nc-2cc1Nc1ccccc1)N(C)C (stereo not drawn) | 0.8 | 4 | 1 |
| CC1CCCCN1CCC/N=c1\cc2n(-c3ccc(Cl)cc3)c3ccccc3nc-2cc1Nc1ccc(Cl)cc1 (stereo not drawn) | 0.2 | 2 | 0.2 |
| c1ccc(Nc2cc3nc4ccccc4n(-c4ccccc4)c-3c/c2=N\CCN2CCCC2)cc1 | 0.4 | 2 | 0.4 |
| CCN1CCCC1C/N=c1\cc2n(-c3ccc(Cl)cc3)c3ccccc3nc-2cc1Nc1ccc(Cl)cc1 (stereo not drawn) | 1 | 10 | 1 |
| CCC(CO)/N=c1\cc2n(-c3ccccc3)c3ccccc3nc-2cc1Nc1ccccc1 (stereo not drawn) | 2 | 100 | 30 |
| CCCCN(CCCC)CCC/N=c1\cc2n(-c3ccc(Cl)cc3)c3ccccc3nc-2cc1Nc1ccc(Cl)cc1 | 0.4 | 12 | 0.8 |
| c1ccc(Nc2cc3nc4ccccc4n(-c4ccccc4)c-3c/c2=N\CCCN2CCOCC2)cc1 | 1 | 6 | 0.8 |
| CCOc1ccc(Nc2cc3nc4ccccc4n(-c4ccc(OCC)cc4)c-3c/c2=N\CCO)cc1 | 5 | 20 | 10 |
| CNCCC/N=c1\cc2n(-c3ccc(Cl)cc3)c3ccccc3nc-2cc1Nc1ccc(Cl)cc1 | 0.2 | 0.6 | 0.3 |
| CCN(CC)CC/N=c1\cc2n(-c3ccc(C)cc3)c3ccccc3nc-2cc1Nc1ccc(C)cc1 | 0.5 | 3 | 0.5 |
| Clc1ccc(Nc2cc3nc4ccccc4n(-c4ccc(Cl)cc4)c-3c/c2=N\CC2CCCCC2)cc1 | 3 | 100 | 3 |
| Clc1ccc2c(c1)nc1cc(Nc3ccccc3)/c(=N/CCN3CCOCC3)cc-1n2-c1ccccc1 | 1 | 50 | 1.5 |
| CCN(CC)CCCC(C)/N=c1\cc2n(-c3ccccc3)c3ccccc3nc-2cc1Nc1ccccc1 (stereo not drawn) | 0.3 | 2 | 0.4 |
| CCN1CCCC(/N=c2\cc3n(-c4ccccc4)c4ccccc4nc-3cc2Nc2ccccc2)C1 (stereo not drawn) | 0.4 | 6 | 0.6 |

| SMILES | Concentration [1] [µg/mL] | Concentration [2] [µg/mL] | Concentration [3] [µg/mL] |
| --- | --- | --- | --- |
| CC(C)/N=c1\cc2n(-c3ccc(Cl)cc3)c3ccccc3nc-2cc1Nc1ccc(Cl)cc1 | 1.5 | 30 | 0.5 |
| Cc1ccc(Nc2cc3nc4ccccc4n(-c4ccc(C)cc4)c-3c/c2=N\C2CCCCC2)cc1 | 8 | 100 | 8 |
| Clc1ccc2c(c1)nc1cc(Nc3ccccc3)/c(=N/C3CCCCC3)cc-1n2-c1ccccc1 | 3 | 20 | 0.6 |
| CCN(CC)CC/N=c1\cc2n(-c3ccccc3)c3ccccc3nc-2cc1Nc1ccccc1 | 0.6 | 6 | 0.8 |
| Cc1ccc(Nc2cc3nc4ccccc4n(-c4ccc(C)cc4)c-3c/c2=N\CC2CCNCC2)cc1 | 0.2 | 0.4 | 0.3 |
| OCC/N=c1\cc2n(-c3ccccc3)c3ccccc3nc-2cc1Nc1ccccc1 | 3 | 20 | 5 |
| Clc1ccc(Nc2cc3nc4ccccc4n(-c4ccc(Cl)cc4)c-3c/c2=N\CCN2CCNCC2)cc1 | 0.2 | 0.8 | 0.2 |
| Cc1ccc(Nc2cc3nc4ccccc4n(-c4ccc(C)cc4)c-3c/c2=N\CCCNC2CCCCC2)cc1 | 0.2 | 0.5 | 0.2 |
| CC(C/N=c1\cc2n(-c3ccc(Cl)cc3)c3ccccc3nc-2cc1Nc1ccc(Cl)cc1)N(C)C (stereo not drawn) | 1.2 | 16 | 6 |
| CC(C)C/N=c1\cc2n(-c3ccccc3)c3ccccc3nc-2cc1Nc1ccccc1 | 2 | 20 | 3 |
| c1ccc(Nc2cc3nc4ccccc4n(-c4ccccc4)c-3c/c2=N\C2CCCC2)cc1 | 3 | 100 | 3 |
| NCCCCCC/N=c1\cc2n(-c3ccc(Cl)cc3)c3ccccc3nc-2cc1Nc1ccc(Cl)cc1 | 0.3 | 2 | 0.8 |
| Clc1ccc(Nc2cc3nc4ccccc4n(-c4ccc(Cl)cc4)c-3c/c2=N\CCCN2CCCC2)cc1 | 0.3 | 0.8 | 0.3 |
| Clc1ccc(Nc2cc3nc4ccccc4n(-c4ccc(Cl)cc4)c-3c/c2=N\CC2CCNCC2)cc1 | 0.2 | 0.6 | 0.2 |
| c1ccc(Nc2cc3nc4ccccc4n(-c4ccccc4)c-3c/c2=N\CC2CCNCC2)cc1 | 0.3 | 0.6 | 0.3 |
| OCCNCC/N=c1\cc2n(-c3ccccc3)c3ccccc3nc-2cc1Nc1ccccc1 | 5 | 10 | 6 |
| Clc1ccc(Nc2cc3nc4ccccc4n(-c4ccc(Cl)cc4)c-3c/c2=N\CCCN2CCCCC2)cc1 | 0.2 | 2 | 0.3 |
| CCC/N=c1\cc2n(-c3ccccc3)c3ccccc3nc-2cc1Nc1ccccc1 | 2 | 20 | 3 |
| NCCCC/N=c1\cc2n(-c3ccc(Cl)cc3)c3ccccc3nc-2cc1Nc1ccc(Cl)cc1 | 0.2 | 0.5 | 0.3 |

| SMILES | Concentration [1] [µg/mL] | Concentration [2] [µg/mL] | Concentration [3] [µg/mL] |
| --- | --- | --- | --- |
| CCCC/N=c1\cc2n(-c3ccc(Cl)cc3)c3ccccc3nc-2cc1Nc1ccc(Cl)cc1 | 3 | 100 | 3 |
| OCC/N=c1\cc2n(-c3ccc(Cl)cc3)c3ccccc3nc-2cc1Nc1ccc(Cl)cc1 | 2 | 20 | 2 |
| Cc1ccc(Nc2cc3nc4ccccc4n(-c4ccc(C)cc4)c-3c/c2=N\CC(C)C)cc1 | 2 | 100 | 3 |
| OCC/N=c1\cc2n(-c3ccccc3)c3ccc(Cl)cc3nc-2cc1Nc1ccccc1 | 2 | 100 | 4 |
| c1ccc(Nc2cc3nc4ccccc4n(-c4ccccc4)c-3c/c2=N\CCCNC2CCCCC2)cc1 | 0.2 | 0.6 | 0.2 |
| Clc1ccc(Nc2cc3nc4ccccc4n(-c4ccc(Cl)cc4)c-3c/c2=N\CCCN2CCOCC2)cc1 | 0.5 | 12 | 0.4 |
| CC1(C)CC(/N=c2\cc3n(-c4ccc(Cl)cc4)c4ccccc4nc-3cc2Nc2ccc(Cl)cc2)CC(C)(C)N1 | 0.2 | 2 | 0.5 |
| c1ccc(Nc2cc3nc4ccccc4n(-c4ccccc4)c-3c/c2=N\CC2CCCCC2)cc1 | 2 | 100 | 2 |
| OC1CCC(/N=c2\cc3n(-c4ccc(Cl)cc4)c4ccccc4nc-3cc2Nc2ccc(Cl)cc2)CC1 (stereo not drawn) | 2 | 30 | 4 |
| c1ccc(Nc2cc3nc4ccccc4n(-c4ccccc4)c-3c/c2=N\C2CCCCC2)cc1 | 3 | 10 | 2 |
| OCCCN1CCN(CCC/N=c2\cc3n(-c4ccc(Cl)cc4)c4ccccc4nc-3cc2Nc2ccc(Cl)cc2)CC1 | 0.6 | 2 | 0.5 |
| c1ccc(Nc2cc3nc4ccccc4n(-c4ccccc4)c-3c/c2=N\CCN2CCOCC2)cc1 | 2 | 10 | 2 |
| OCCC/N=c1\cc2n(-c3ccccc3)c3ccccc3nc-2cc1Nc1ccccc1 | 4 | 20 | 8 |
| c1ccc(Nc2cc3nc4ccccc4n(-c4ccccc4)c-3c/c2=N\CCN2CCCCC2)cc1 | 0.4 | 2 | 0.4 |
| CC(C)NCCC/N=c1\cc2n(-c3ccc(Cl)cc3)c3ccccc3nc-2cc1Nc1ccc(Cl)cc1 | 0.3 | 2 | 0.2 |
| CC1CCCCN1CCC/N=c1\cc2n(-c3ccccc3)c3ccccc3nc-2cc1Nc1ccccc1 (stereo not drawn) | 0.3 | 2 | 0.3 |
| CC(C)C/N=c1\cc2n(-c3ccc(Cl)cc3)c3ccccc3nc-2cc1Nc1ccc(Cl)cc1 | 4 | 100 | 4 |
| CCN(CC)CC/N=c1\cc2n(-c3ccc(Cl)cc3)c3ccccc3nc-2cc1Nc1ccc(Cl)cc1 | 0.6 | 12 | 0.6 |
